# Test results published in ChEMBL document CHEMBL3994673, “Design and Synthesis of Potent and Selective PIM Kinase Inhibitors by Targeting Unique Structure of ATP-Binding Pocket” (ACS Med Chem Lett, 2017).
# Legend:
# [1] = biological target: T1, Serine/threonine-protein kinase pim-1 (Homo sapiens, UniProt P11309); test: Inhibition of PIM1 (unknown origin) using 5-FAM-RSRHSSYPAGT-CONH2 as substrate after 2 hrs by electrophoretic mobility shift assay
# [2] = biological target: T2, Serine/threonine-protein kinase pim-2 (Homo sapiens, UniProt Q9P1W9); test: Inhibition of full length recombinant human N-terminal GST-tagged PIM2 (1 to 311 residues) expressed in baculovirus infected sf21 cells using S6K2 peptide as substrate by electrophoretic mobility shift assay
# [3] = biological target: Death-associated protein kinase 1 (Homo sapiens) (UniProt P53355); test: Inhibition of recombinant human N-terminal GST-tagged DAPK1 catalytic domain (1 to 289 residues) expressed in baculovirus infected sf21 cells at 200 nM using DAPK1tide as substrate by electrophoretic mobility shift assay relative to control
# Summary of the method: (§1)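 Single-point screen of a 52-kinase panel with compound at 200 nM, read as % inhibition of each kinase; run by a contract lab (Carna Biosciences).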
# [4] = biological target: T3, Serine/threonine-protein kinase D2 (Homo sapiens) (UniProt Q9BZL6); test: Inhibition of full length recombinant human N-terminal GST-tagged PKD2 (1 to 878 end residues) expressed in baculovirus infected sf21 cells at 200 nM using GS peptide as substrate by electrophoretic mobility shift assay relative to control; summary of the method: as §1
# T3 sequence (whole entry): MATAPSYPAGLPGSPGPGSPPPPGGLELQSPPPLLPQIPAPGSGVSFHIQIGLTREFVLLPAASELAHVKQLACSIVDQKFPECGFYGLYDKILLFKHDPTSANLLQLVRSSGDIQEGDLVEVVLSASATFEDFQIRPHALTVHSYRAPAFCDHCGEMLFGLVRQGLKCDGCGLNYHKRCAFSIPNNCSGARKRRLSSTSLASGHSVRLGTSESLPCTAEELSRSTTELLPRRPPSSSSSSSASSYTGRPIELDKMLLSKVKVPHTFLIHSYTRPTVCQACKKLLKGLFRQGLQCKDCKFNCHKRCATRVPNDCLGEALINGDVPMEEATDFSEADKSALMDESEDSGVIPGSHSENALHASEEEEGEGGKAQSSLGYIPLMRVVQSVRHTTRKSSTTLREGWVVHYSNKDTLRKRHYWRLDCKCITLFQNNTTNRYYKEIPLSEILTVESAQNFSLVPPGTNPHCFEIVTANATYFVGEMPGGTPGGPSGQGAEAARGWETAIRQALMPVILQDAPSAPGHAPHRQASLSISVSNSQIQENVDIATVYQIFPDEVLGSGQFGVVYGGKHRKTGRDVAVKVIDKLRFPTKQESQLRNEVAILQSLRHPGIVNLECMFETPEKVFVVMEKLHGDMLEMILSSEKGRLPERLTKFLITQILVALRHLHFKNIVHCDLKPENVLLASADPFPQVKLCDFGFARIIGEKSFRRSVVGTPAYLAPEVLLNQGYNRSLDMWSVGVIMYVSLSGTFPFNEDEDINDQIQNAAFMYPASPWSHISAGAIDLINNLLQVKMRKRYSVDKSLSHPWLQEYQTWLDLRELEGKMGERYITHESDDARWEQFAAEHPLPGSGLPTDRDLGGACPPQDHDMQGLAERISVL
# [5] = biological target: Rho-associated protein kinase 1 (Homo sapiens) (UniProt Q13464); test: Inhibition of recombinant human N-terminal GST-tagged ROCK1 catalytic domain (1 to 477 residues) expressed in baculovirus infected sf21 cells at 200 nM using LIMKtide as substrate by electrophoretic mobility shift assay relative to control; summary of the method: as §1
# [6] = biological target: T2, Serine/threonine-protein kinase pim-2; test: Inhibition of full length recombinant human N-terminal GST-tagged PIM2 (1 to 311 residues) expressed in baculovirus infected sf21 cells at 200 nM using S6K2 peptide as substrate by electrophoretic mobility shift assay relative to control; summary of the method: as §1
# [7] = biological target: Protein kinase C alpha type (Homo sapiens) (UniProt P17252); test: Inhibition of full length recombinant human N-terminal GST-tagged PKCalpha (1 to 672 residues) expressed in baculovirus infected sf21 cells at 200 nM using PKC peptide as substrate by electrophoretic mobility shift assay relative to control; summary of the method: as §1
# [8] = biological target: Platelet-derived growth factor receptor alpha (Homo sapiens) (UniProt P16234); test: Inhibition of recombinant human N-terminal GST-tagged PDGFRalpha cytoplasmic domain (550 to 1089 end residues) expressed in baculovirus infected sf21 cells at 200 nM using CSKtide as substrate by electrophoretic mobility shift assay relative to control; summary of the method: as §1
# [9] = Growth inhibition of human MOLM16 cells after 72 hrs by CCK8 assay; assay type: functional, cell-based; settings: MOLM16, 72 h
# WI-38 = test: Growth inhibition of human WI38 cells after 48 hrs by CCK8 assay; assay type: cell-based; settings: WI-38, 48 h
# Summary of the method: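 Cells incubated with compound for 48 h for growth inhibition.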
# [10] = biological target: T1, Serine/threonine-protein kinase pim-1; test: Inhibition of full length recombinant human N-terminal His-tagged PIM1 (1 to 313 end residues) expressed in baculovirus infected sf21 cells using S6K2 peptide as substrate by electrophoretic mobility shift assay
# [11] = Permeability in human Caco2 cells at 10 uM; assay type: ADME, cell-based; settings: Caco-2, read-out: permeability
# Summary of the method: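 Caco-2 monolayer permeability measured with compound at 10 μM, reported in units of 10–6 cm/s; performed by a contract lab (Cerep).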
# [12] = biological target: T1, Serine/threonine-protein kinase pim-1; test: Inhibition of full length recombinant human N-terminal His-tagged PIM1 (1 to 313 end residues) expressed in baculovirus infected sf21 cells at 200 nM using S6K2 peptide as substrate by electrophoretic mobility shift assay relative to control; summary of the method: as §1
# [13] = Stability in human liver microsomes assessed as parent compound remaining at 1 uM after 1 hr; assay type: ADME, microsome; settings: read-out: Stability
# Summary of the method: (§2)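 Compound at 1 μM incubated with liver microsomes (0.3 mg/mL protein) at 37 °C for 1 h; value is percent of parent remaining. Performed by a contract lab (Cerep).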
# [14] = Stability in mouse liver microsomes assessed as parent compound remaining at 1 uM after 1 hr; assay type: ADME, microsome; settings: read-out: Stability; summary of the method: as §2
# [15] = biological target: T4, Serine/threonine-protein kinase pim-3 (Homo sapiens, UniProt Q86V86); test: Inhibition of full length recombinant human N-terminal GST-tagged PIM3 (1 to 326 end residues) expressed in baculovirus infected sf21 cells using S6K2 peptide as substrate by electrophoretic mobility shift assay
# [16] = biological target: T4, Serine/threonine-protein kinase pim-3; test: Inhibition of full length recombinant human N-terminal GST-tagged PIM3 (1 to 326 end residues) expressed in baculovirus infected sf21 cells at 200 nM using S6K2 peptide as substrate by electrophoretic mobility shift assay relative to control; summary of the method: as §1
# [17] = Aqueous solubility of the compound in pH 7.4 PBS by HPLC-UV method; assay type: physicochemical
# Summary of the method: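 Tested in PBS pH 7.4 with a final DMSO concentration of 2%; performed by a contract lab (Cerep).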
# hERG (KCNH2) = hERG (KCNH2) (Homo sapiens, UniProt Q12809); test: Inhibition of human ERG expressed in CHO cells at 10 uM by patch clamp method relative to control; assay type: cell-based; settings: CHO cells expressing human ERG
# Summary of the method: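 hERG block measured by patch clamp with compound at 10 μM; performed by a contract lab (Cerep).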
smiles,measurement,setting,value
CCCCc1ccc2c(/C=C3\Oc4c(ccc(OC)c4CN4CCNCC4)C3=O)c[nH]c2n1,IC50,[1],2.1 nM
CCc1ccc2c(/C=C3\Oc4c(ccc(OC)c4CN4CCNCC4)C3=O)c[nH]c2n1,IC50,[2],290 nM
same,inhibition,[3],77%
same,inhibition,[4],90%
same,IC50,[1],1.1 nM
same,inhibition,[5],50%
same,inhibition,[6],23%
same,inhibition,[7],10%
O=C1/C(=C/c2c[nH]c3ncccc23)Oc2c1ccc(O)c2CN1CCNCC1,IC50,[2],420 nM
same,IC50,[1],2 nM
COc1ccc2c(c1CN1CCNCC1)O/C(=C\c1c[nH]c3nc(F)ccc13)C2=O,inhibition,[3],97%
same,inhibition,[4],59%
same,IC50,[1],0.28 nM
same,inhibition,[5],94%
same,inhibition,[8],79%
N[C@@H]1CCCN(c2c(/C=C3\SC(=O)NC3=O)cccc2-c2ccccc2)C1,IC50,[9],12 nM
same,IC50,WI-38,> 10000 nM
Cc1ccc2c(/C=C3\Oc4c(ccc(O)c4CN4CCNCC4)C3=O)c[nH]c2n1,IC50,[2],510 nM
same,IC50,[1],3.8 nM
COc1ccc2c(c1CN1CCNCC1)O/C(=C\c1c[nH]c3nc(Cl)ccc13)C2=O,IC50,[10],0.49 nM
same,Papp at 10 µM,[11],3.1 nm/s
same,inhibition,[12],99%
same,IC50,[2],140 nM
same,inhibition,[3],80%
same,inhibition,[4],62%
same,"remaining at 1 h, 1 µM",[13],82%
same,"remaining at 1 h, 1 µM",[14],58%
same,IC50,[15],0.4 nM
same,inhibition,[16],> 99%
same,IC50,[1],0.41 nM
same,inhibition,[6],41%
same,inhibition,[8],61%
same,solubility,[17],21 µM
same,inhibition at 10 µM,hERG (KCNH2),22%
COc1ccc2c(c1CN1CCNCC1)O/C(=C\c1c[nH]c3ncccc13)C2=O,Papp at 10 µM,[11],21 nm/s
same,inhibition,[12],> 50%
same,IC50,[2],390 nM
same,"remaining at 1 h, 1 µM",[13],90%
same,"remaining at 1 h, 1 µM",[14],72%
same,inhibition,[16],> 50%
same,IC50,[1],0.84 nM
same,inhibition,[5],> 75%
same,solubility,[17],≥ 200 µM
same,inhibition at 10 µM,hERG (KCNH2),19%
same,inhibition,[7],> 75%
CN1CCC(CNc2ccc3ncc(-c4cccc(OC(F)(F)F)c4)n3n2)CC1 [SGI-1776],IC50,[9],600 nM
same,IC50,WI-38,1700 nM
COc1ccc2c(c1CN1CCNCC1)O/C(=C\c1c[nH]c3nc(C)ccc13)C2=O,Papp at 10 µM,[11],1.3 nm/s
same,IC50,[2],300 nM
same,inhibition,[3],91%
same,"remaining at 1 h, 1 µM",[13],74%
same,"remaining at 1 h, 1 µM",[14],69%
same,IC50,[1],0.64 nM
same,inhibition,[5],50%
same,inhibition,[6],25%
same,solubility,[17],130 µM
same,inhibition at 10 µM,hERG (KCNH2),14%
same,inhibition,[7],10%
COc1ccc2c(c1CN1CCNCC1)O/C(=C\c1c[nH]c3nc(-c4ccccc4)ccc13)C2=O,IC50,[1],16 nM
O=C1/C(=C/c2c[nH]c3nc(Cl)ccc23)Oc2c1ccc(O)c2CN1CCNCC1,IC50,[10],1.3 nM
same,Papp at 10 µM,[11],17 nm/s
same,inhibition,[12],99%
same,IC50,[2],140 nM
same,inhibition,[3],57%
same,inhibition,[4],30%
same,"remaining at 1 h, 1 µM",[13],82%
same,"remaining at 1 h, 1 µM",[14],63%
same,IC50,[15],0.88 nM
same,inhibition,[16],> 99%
same,IC50,[1],1.4 nM
same,inhibition,[6],58%
same,inhibition,[8],63%
same,solubility,[17],130 µM
same,inhibition at 10 µM,hERG (KCNH2),30%
same,IC50,[9],200 nM
same,IC50,WI-38,> 10000 nM
COc1ccc2c(c1CN1CCNCC1)O/C(=C\c1n[nH]c3ccccc13)C2=O,Papp at 10 µM,[11],8.9 nm/s
same,"remaining at 1 h, 1 µM",[13],68%
same,"remaining at 1 h, 1 µM",[14],83%
O=C1/C(=C/c2c[nH]c3nc(F)ccc23)Oc2c1ccc(O)c2CN1CCNCC1,IC50,[1],1.8 nM
CCCc1ccc2c(/C=C3\Oc4c(ccc(OC)c4CN4CCNCC4)C3=O)c[nH]c2n1,IC50,[1],4.5 nM
CCc1ccc2c(/C=C3\Oc4c(ccc(O)c4CN4CCNCC4)C3=O)c[nH]c2n1,IC50,[1],16 nM
